Converted amounts (≈) assume the structure as drawn. The source made the active and inactive calls. No cut-off for these calls is given here.
Key:
Klebsiella pneumoniae [1] = experiment: Antibacterial activity against Klebsiella pneumoniae at 50 ug/ml incubated for 24 hrs by agar well diffusion method; format: functional; details: read-out: DIZ
Method in brief: (§1)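 Bacteria grown in nutrient broth at 37 °C for 24 h, then subcultured at room temperature. Compounds dissolved in DMSO at 5 mg mL⁻¹ and 5–20 µL added to 6 mm wells, giving 25, 50, 75, 100 µg per well. Gentamicin was the positive control and DMSO the negative control. Plates held at 37 °C for 24 h, then inhibition zone diameter (mm) measured. Values are means of three determinations.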

Klebsiella pneumoniae [2] = experiment: Antibacterial activity against Klebsiella pneumoniae at 25 ug/ml incubated for 24 hrs by agar well diffusion method; format: functional; details: read-out: DIZ; method in brief: as §1
Erythrocyte = experiment: Anti-inflammatory activity in human RBC assessed as inhibition of hypotonic solution-induced hemolysis after 10 mins by spectrophotometric method; format: functional, cell-based
Method in brief: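 Human blood (heparinized) washed with 0.9% saline, packed cells made into a 40% v/v stock in isotonic phosphate buffer (154 mM NaCl, 10 mM sodium phosphate, pH 7.4). Stock RBC mixed with hypotonic buffer (50 mM NaCl, 10 mM phosphate, pH 7.4) plus sample at 20–100 µg mL⁻¹.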

Candida albicans [3] = experiment: Antifungal activity against Candida albicans at 50 ug/ml incubated for 48 hrs by agar well diffusion method; format: functional; details: read-out: DIZ
Method in brief: (§2)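 Compounds dissolved in DMSO at 5 mg mL⁻¹ and 5–20 µL added to 6 mm wells, giving 25, 50, 75, 100 µg per well. Bavistin was the positive control and DMSO the negative control. Plates incubated at 28 °C for 48 h, then inhibition zone diameter (mm) measured. Values are means of three determinations.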

Staphylococcus aureus [4] = experiment: Antibacterial activity against Staphylococcus aureus at 100 ug/ml incubated for 24 hrs by agar well diffusion method; format: functional; details: read-out: DIZ; method in brief: as §1
Staphylococcus aureus [5] = experiment: Antibacterial activity against Staphylococcus aureus at 25 ug/ml incubated for 24 hrs by agar well diffusion method; format: functional; details: read-out: DIZ; method in brief: as §1
Candida albicans [6] = experiment: Antifungal activity against Candida albicans at 25 ug/ml incubated for 48 hrs by agar well diffusion method; format: functional; details: read-out: DIZ; method in brief: as §2
Staphylococcus aureus [7] = experiment: Antibacterial activity against Staphylococcus aureus at 50 ug/ml incubated for 24 hrs by agar well diffusion method; format: functional; details: read-out: DIZ; method in brief: as §1
Klebsiella pneumoniae [8] = experiment: Antibacterial activity against Klebsiella pneumoniae at 100 ug/ml incubated for 24 hrs by agar well diffusion method; format: functional; details: read-out: DIZ; method in brief: as §1
Staphylococcus aureus [9] = experiment: Antibacterial activity against Staphylococcus aureus at 75 ug/ml incubated for 24 hrs by agar well diffusion method; format: functional; details: read-out: DIZ; method in brief: as §1
Fusarium oxysporum [10] = experiment: Antifungal activity against Fusarium oxysporum at 100 ug/ml incubated for 48 hrs by agar well diffusion method; format: functional; method in brief: as §2
Candida albicans [11] = experiment: Antifungal activity against Candida albicans at 100 ug/ml incubated for 48 hrs by agar well diffusion method; format: functional; details: read-out: DIZ; method in brief: as §2
Aspergillus niger [12] = experiment: Antifungal activity against Aspergillus niger at 50 ug/ml incubated for 48 hrs by agar well diffusion method; format: functional; details: read-out: DIZ; method in brief: as §2
Escherichia coli [13] = experiment: Antibacterial activity against Escherichia coli at 75 ug/ml incubated for 24 hrs by agar well diffusion method; format: functional; details: read-out: DIZ; method in brief: as §1
Bacillus subtilis [14] = experiment: Antibacterial activity against Bacillus subtilis at 25 ug/ml incubated for 24 hrs by agar well diffusion method; format: functional; details: read-out: DIZ; method in brief: as §1
Escherichia coli [15] = experiment: Antibacterial activity against Escherichia coli at 50 ug/ml incubated for 24 hrs by agar well diffusion method; format: functional; details: read-out: DIZ; method in brief: as §1
Aspergillus niger [16] = experiment: Antifungal activity against Aspergillus niger at 100 ug/ml incubated for 48 hrs by agar well diffusion method; format: functional; details: read-out: DIZ; method in brief: as §2
Bacillus subtilis [17] = experiment: Antibacterial activity against Bacillus subtilis at 100 ug/ml incubated for 24 hrs by agar well diffusion method; format: functional; details: read-out: DIZ; method in brief: as §1
Escherichia coli [18] = experiment: Antibacterial activity against Escherichia coli at 100 ug/ml incubated for 24 hrs by agar well diffusion method; format: functional; details: read-out: DIZ; method in brief: as §1
Candida albicans [19] = experiment: Antifungal activity against Candida albicans at 75 ug/ml incubated for 48 hrs by agar well diffusion method; format: functional; details: read-out: DIZ; method in brief: as §2
Aspergillus niger [20] = experiment: Antifungal activity against Aspergillus niger at 75 ug/ml incubated for 48 hrs by agar well diffusion method; format: functional; details: read-out: DIZ; method in brief: as §2
Klebsiella pneumoniae [21] = experiment: Antibacterial activity against Klebsiella pneumoniae at 75 ug/ml incubated for 24 hrs by agar well diffusion method; format: functional; details: read-out: DIZ; method in brief: as §1
Aspergillus niger [22] = experiment: Antifungal activity against Aspergillus niger at 25 ug/ml incubated for 48 hrs by agar well diffusion method; format: functional; details: read-out: DIZ; method in brief: as §2
Bacillus subtilis [23] = experiment: Antibacterial activity against Bacillus subtilis at 75 ug/ml incubated for 24 hrs by agar well diffusion method; format: functional; details: read-out: DIZ; method in brief: as §1
Fusarium oxysporum [24] = experiment: Antifungal activity against Fusarium oxysporum at 75 ug/ml incubated for 48 hrs by agar well diffusion method; format: functional; method in brief: as §2
Bacillus subtilis [25] = experiment: Antibacterial activity against Bacillus subtilis at 50 ug/ml incubated for 24 hrs by agar well diffusion method; format: functional; details: read-out: DIZ; method in brief: as §1
Escherichia coli [26] = experiment: Antibacterial activity against Escherichia coli at 25 ug/ml incubated for 24 hrs by agar well diffusion method; format: functional; details: read-out: DIZ; method in brief: as §1
Fusarium oxysporum [27] = experiment: Antifungal activity against Fusarium oxysporum at 25 ug/ml incubated for 48 hrs by agar well diffusion method; format: functional; method in brief: as §2
Fusarium oxysporum [28] = experiment: Antifungal activity against Fusarium oxysporum at 50 ug/ml incubated for 48 hrs by agar well diffusion method; format: functional; method in brief: as §2

Compound CC(C)C[C@H](NC(=O)OC(C)(C)C)C(=O)Oc1ccc2c(=O)c3ccccc3oc2c1 has a zone of inhibition at 50 µg/mL (Klebsiella pneumoniae [1]) of 11 mm, a zone of inhibition at 25 µg/mL (Klebsiella pneumoniae [2]) of 8 mm and an IC50 (Erythrocyte) of 64 µg/mL (≈ 150 µM). The zone of inhibition at 50 µg/mL (Candida albicans [3]) was 11 mm, the zone of inhibition at 100 µg/mL (Staphylococcus aureus [4]) was 22 mm and the zone of inhibition at 25 µg/mL (Staphylococcus aureus [5]) was 7 mm. The zone of inhibition at 25 µg/mL (Candida albicans [6]) was 8 mm, the zone of inhibition at 50 µg/mL (Staphylococcus aureus [7]) was 13 mm and the zone of inhibition at 100 µg/mL (Klebsiella pneumoniae [8]) was 20 mm. For the same compound, the zone of inhibition at 75 µg/mL (Staphylococcus aureus [9]) was 17 mm, the zone of inhibition at 100 µg/mL (Fusarium oxysporum [10]; read-out: DIZ) was 19 mm and the zone of inhibition at 100 µg/mL (Candida albicans [11]) was 20 mm. For the same compound, the zone of inhibition at 50 µg/mL (Aspergillus niger [12]) was 15 mm, the zone of inhibition at 75 µg/mL (Escherichia coli [13]) was 17 mm and the zone of inhibition at 25 µg/mL (Bacillus subtilis [14]) was 11 mm. For the same compound, the zone of inhibition at 50 µg/mL (Escherichia coli [15]) was 10 mm, the zone of inhibition at 100 µg/mL (Aspergillus niger [16]) was 22 mm and the zone of inhibition at 100 µg/mL (Bacillus subtilis [17]) was 24 mm. For the same compound, the zone of inhibition at 100 µg/mL (Escherichia coli [18]) was 21 mm, the zone of inhibition at 75 µg/mL (Candida albicans [19]) was 16 mm and the zone of inhibition at 75 µg/mL (Aspergillus niger [20]) was 18 mm. It also gave a zone of inhibition at 75 µg/mL (Klebsiella pneumoniae [21]) of 14 mm, a zone of inhibition at 25 µg/mL (Aspergillus niger [22]) of 10 mm and a zone of inhibition at 75 µg/mL (Bacillus subtilis [23]) of 20 mm. The zone of inhibition at 75 µg/mL (Fusarium oxysporum [24]; read-out: DIZ) was 15 mm, the zone of inhibition at 50 µg/mL (Bacillus subtilis [25]) was 16 mm and the zone of inhibition at 25 µg/mL (Escherichia coli [26]) was 4 mm. The zone of inhibition at 25 µg/mL (Fusarium oxysporum [27]; read-out: DIZ) was 10 mm and the zone of inhibition at 50 µg/mL (Fusarium oxysporum [28]; read-out: DIZ) was 12 mm.

CC[C@H](C)[C@H](NC(=O)OC(C)(C)C)C(=O)Oc1ccc2c(=O)c3ccccc3oc2c1 showed a zone of inhibition at 50 µg/mL (Klebsiella pneumoniae [1]) of 14 mm, a zone of inhibition at 25 µg/mL (Klebsiella pneumoniae [2]) of 7 mm and an IC50 (Erythrocyte) of 60 µg/mL (≈ 141 µM). The zone of inhibition at 50 µg/mL (Candida albicans [3]) was 13 mm, the zone of inhibition at 100 µg/mL (Staphylococcus aureus [4]) was 19 mm and the zone of inhibition at 25 µg/mL (Staphylococcus aureus [5]) was 4 mm. For the same compound, the zone of inhibition at 25 µg/mL (Candida albicans [6]) was 9 mm, the zone of inhibition at 50 µg/mL (Staphylococcus aureus [7]) was 10 mm and the zone of inhibition at 100 µg/mL (Klebsiella pneumoniae [8]) was 25 mm. For the same compound, the zone of inhibition at 75 µg/mL (Staphylococcus aureus [9]) was 15 mm, the “diameter of the inhibition zone (DIZ)” value (Fusarium oxysporum [10]) was “inactive” and the zone of inhibition at 100 µg/mL (Candida albicans [11]) was 22 mm. It also gave a zone of inhibition at 50 µg/mL (Aspergillus niger [12]) of 12 mm, a zone of inhibition at 75 µg/mL (Escherichia coli [13]) of 19 mm and a zone of inhibition at 25 µg/mL (Bacillus subtilis [14]) of 7 mm. It also gave a zone of inhibition at 50 µg/mL (Escherichia coli [15]) of 12 mm, a zone of inhibition at 100 µg/mL (Aspergillus niger [16]) of 20 mm and a zone of inhibition at 100 µg/mL (Bacillus subtilis [17]) of 19 mm. For the same compound, the zone of inhibition at 100 µg/mL (Escherichia coli [18]) was 22 mm, the zone of inhibition at 75 µg/mL (Candida albicans [19]) was 17 mm and the zone of inhibition at 75 µg/mL (Aspergillus niger [20]) was 16 mm. It also gave a zone of inhibition at 75 µg/mL (Klebsiella pneumoniae [21]) of 20 mm, a zone of inhibition at 25 µg/mL (Aspergillus niger [22]) of 8 mm and a zone of inhibition at 75 µg/mL (Bacillus subtilis [23]) of 14 mm. For the same compound, the “diameter of the inhibition zone (DIZ)” value (Fusarium oxysporum [24]) was “inactive”, the zone of inhibition at 50 µg/mL (Bacillus subtilis [25]) was 11 mm and the zone of inhibition at 25 µg/mL (Escherichia coli [26]) was 8 mm. For the same compound, the “diameter of the inhibition zone (DIZ)” value (Fusarium oxysporum [27]) was “inactive” and the “diameter of the inhibition zone (DIZ)” value (Fusarium oxysporum [28]) was “inactive”.
